For 26 molecules, inhibition results are on record in PubChem BioAssay AID624466 (The Scripps Research Institute Molecular Screening Center, 2012).

Molecules are shown by their SMILES. Out of some 360,000 compounds screened, about 5,400 (1.5%) were called active. This is one part of a sample in which actives are shown more often than they occur. Values without a mark were called inactive.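 How the source made its calls: active means inhibition above a per-plate cutoff, the mean inhibition of test compounds on that plate plus 3 SD (cut at about 49% in these data); inactive means the rest.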

In the assay the target is Trace amine-associated receptor 1 (Homo sapiens) (UniProt Q96RJ0). Briefly: human TAAR1 antagonists, primary screen, Fluo-8 calcium fluorescence, CHO RD-HGA16 cells (AID 624466).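 Further: 0% = DMSO plus EC80 beta-PEA response and 100% = DMSO alone without agonist.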 The note with it: CHO RD-HGA16 TAAR1, Fluo-8 calcium fluorescence, antagonist; at 3 µM; active compounds read high. The procedure, abridged: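 Material: RD-HGA16 CHO cells with stable hTAAR1 and Gα16; Dosing: single nominal final test compound concentration of 3 µM; Schedule: seeding 17-24 h prior, 75-min 37 °C, 30-min RT dye loading; Detection: kinetic Fluo-8 calcium fluorescence measurement; Measure: % inhibition from peak post-agonist over basal fluorescence ratio; Benchmarks: vehicle and agonist controls.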
Chain of Trace amine-associated receptor 1 (Homo sapiens) (Q96RJ0 whole entry, looked up): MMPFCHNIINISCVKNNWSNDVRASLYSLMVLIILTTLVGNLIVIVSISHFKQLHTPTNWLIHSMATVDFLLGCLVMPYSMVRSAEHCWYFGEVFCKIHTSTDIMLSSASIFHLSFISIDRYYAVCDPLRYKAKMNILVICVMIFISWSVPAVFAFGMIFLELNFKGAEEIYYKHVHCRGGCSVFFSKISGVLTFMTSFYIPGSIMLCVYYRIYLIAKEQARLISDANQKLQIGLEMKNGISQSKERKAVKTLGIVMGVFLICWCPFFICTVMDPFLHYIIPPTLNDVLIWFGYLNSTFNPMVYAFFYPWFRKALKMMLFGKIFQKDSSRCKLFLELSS
On to `O=C(NCc1ccccc1)C(c1ccc(F)cc1)N1CCN(C(=O)C2CCCO2)CC1` (stereo unspecified), for which the inhibition was -21.5%. In the case of `CCn1ccnc1CN(C)C(=O)c1ccc2nc(Cc3ccc(OC)cc3)oc2c1`, the inhibition was 9.63%. For `COc1cc(/C=C2/C(=O)ON=C2C)ccc1OCc1ccccc1F`, the inhibition is 51.4% (active). As for `COc1ccc(CCNC(=O)c2nnc(CS(=O)(=O)c3ccccc3)o2)cc1OC`, the inhibition was -2.06%. `CCCNC(=S)N1CCCC(c2nc3ccccc3[nH]2)C1` (stereo unspecified): the inhibition is 1.96%. `CCOc1ccccc1N1CN(Cc2ccccc2)CNC1=S`: the inhibition was -9.06%.

For the molecule `Clc1ccccc1Nc1nc(NCc2cccs2)nc2ccsc12`, the inhibition was 7.32%. Turning to `CC[C@H](C)[C@H]1CNC(=O)C(=O)N1CC1CCN(CCc2ccc(OC)c(OC)c2)CC1`, the inhibition was 9.23%.

Take `C[C@@H]1CN([C@H](C)CO)C(=O)CCCn2cc(nn2)CO[C@H]1CN(C)C(=O)Nc1ccc(N2CCCCC2)cc1`: the inhibition is -12.4%. Take `Cc1ccc2nc(CN(C)C(=O)[C@@H](Cc3ccccc3)NC(=O)[C@H]3O[C@@H](n4ccc(=O)[nH]c4=O)[C@H](O)[C@@H]3O)[nH]c2c1`: the inhibition is -7.68%. For the molecule `O=C(CCCCCn1c(=S)[nH]c2cc3c(cc2c1=O)OCO3)N1CCN(c2ccc(F)cc2)CC1`, the inhibition is 11.1%.

On to `CCCc1c(-c2ccccc2F)ncn1Cc1ccccc1OC`, for which the inhibition was -7.18%. For `O=C(Nc1ccc2ccccc2c1)/C(=C\c1ccc2c(c1)OCO2)NC(=O)c1ccco1`, the inhibition was 12.7%. Turning to `O=C(COc1ccc(Cl)cc1)NCCSc1ccccc1`, the inhibition was 0.81%. As for `Cc1cc2nc3c(=O)[nH]c(=O)nc-3n(C[C@H](O)[C@H](O)[C@H](O)CO)c2cc1C`, the inhibition is 18.8%. On to `CO[C@@H]1CN(C)C(=O)c2cc(NC(=O)Nc3cc(F)ccc3F)ccc2OC[C@H](C)N(C(=O)c2ccccn2)C[C@@H]1C`, for which the inhibition is -23.9%. `OC(CCl)CCl`: the inhibition was -9.09%. As for `Cc1cc(C)c(S(=O)(=O)NN=C2c3ccccc3[C@H]3Cc4csc[n+]4[C@@H]23)c(C)c1`, the inhibition was 6.84%. Turning to `COC(=O)Cc1nnn2c1[C@H](C)[C@H](c1ccccc1Br)OCC2`, the inhibition was 73.5% (active). The result for `CCCCn1nnnc1C(c1ccccc1)N1CCN(c2ccccc2OC)CC1` (stereo unspecified) reads 12.1%. Turning to `Cc1ccc2oc(=O)ccc2c1`, the inhibition is 2.03%. As to `O=C(N/N=C/c1ccc(OC(=O)c2ccccc2Cl)cc1)c1ccc(O)cc1`, the inhibition was 68.9% (active). Take `CC(NC(=O)c1ccccc1SCC(=O)N1CCCC1)c1ccccc1` (stereo unspecified): the inhibition is -4.95%. The value for `Cc1cccc(S(=O)(=O)CC(=O)Nc2nc(-c3ccccc3)cs2)c1` was 53.8% (active); that for `COc1cccc(NC(=O)N(C)C[C@@H]2OCc3cn(nn3)CCCC(=O)N([C@@H](C)CO)C[C@H]2C)c1` was -3.32%. As to `Cc1ccc(C(=O)N/C(=C\c2cn(S(=O)(=O)N(C)C)c3ccccc23)C(=O)N2CCCC2)cc1`, the inhibition was 39.7%.
